Reference: ChEMBL document CHEMBL3046428, “Isolation, characterization and antifungal activity of major constituents of the Himalayan lichen Parmelia reticulata Tayl” (2011)
Values after ≈ are worked out from the molar mass of the structure shown.

Legend:
Type in all cases: functional
[1] = tested on: Globisporangium debaryanum; experiment: Antifungal activity against Pythium debaryanum assessed as growth inhibition by poisoned food technique; settings: read-out: ED50 (the source's name)
Procedure, shortened: (§1)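 ED50 from poisoned-food growth inhibition on PDA at 250, 125 and 62.5 μg/mL in medium, with an acetone control. Plates were inoculated with a 5 mm mycelial disc, incubated at 28 °C, and colony diameter was measured in quadruplicate. Percent inhibition was corrected by Abbott's formula, using a correction factor from the 9 cm dish diameter, and ED50 (μg/mL) was derived by probit analysis.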

[2] = tested on: Globisporangium debaryanum; experiment: Antifungal activity against Pythium debaryanum assessed as growth inhibition at 62.5 ug/ml by poisoned food technique
Procedure, shortened: (§2)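 Poisoned-food assay on PDA. Test material was diluted in acetone and mixed into molten medium at final 250, 125 or 62.5 μg/mL, with 1 mL acetone as control. Plates received a 5 mm mycelial disc from the front of a 2-week-old colony and were incubated at 28 °C until control growth was nearly complete. Colony diameter was measured, giving %I = (C−T)/C×100. Mean ± SD of four replicates.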

[3] = tested on: Globisporangium debaryanum; experiment: Antifungal activity against Pythium debaryanum assessed as growth inhibition at 125 ug/ml by poisoned food technique; procedure, shortened: as §2
[4] = tested on: Globisporangium debaryanum; experiment: Antifungal activity against Pythium debaryanum assessed as growth inhibition at 250 ug/ml by poisoned food technique; procedure, shortened: as §2
[5] = tested on: Pythium aphanidermatum; experiment: Antifungal activity against Pythium aphanidermatum assessed as growth inhibition by poisoned food technique; settings: read-out: ED50 (the source's name); procedure, shortened: as §1
[6] = tested on: Pythium aphanidermatum; experiment: Antifungal activity against Pythium aphanidermatum assessed as growth inhibition at 62.5 ug/ml by poisoned food technique; procedure, shortened: as §2
[7] = tested on: Pythium aphanidermatum; experiment: Antifungal activity against Pythium aphanidermatum assessed as growth inhibition at 125 ug/ml by poisoned food technique; procedure, shortened: as §2
[8] = tested on: Pythium aphanidermatum; experiment: Antifungal activity against Pythium aphanidermatum assessed as growth inhibition at 250 ug/ml by poisoned food technique; procedure, shortened: as §2
[9] = tested on: Fusarium udum; experiment: Antifungal activity against Fusarium udum assessed as growth inhibition by poisoned food technique; settings: read-out: ED50 (the source's name); procedure, shortened: as §1
[10] = tested on: Fusarium udum; experiment: Antifungal activity against Fusarium udum assessed as growth inhibition at 62.5 ug/ml by poisoned food technique; procedure, shortened: as §2
[11] = tested on: Fusarium udum; experiment: Antifungal activity against Fusarium udum assessed as growth inhibition at 125 ug/ml by poisoned food technique; procedure, shortened: as §2
[12] = tested on: Fusarium udum; experiment: Antifungal activity against Fusarium udum assessed as growth inhibition at 250 ug/ml by poisoned food technique; procedure, shortened: as §2
[13] = tested on: Macrophomina phaseolina; experiment: Antifungal activity against Rhizoctonia bataticola assessed as growth inhibition by poisoned food technique; settings: read-out: ED50 (the source's name); procedure, shortened: as §1
[14] = tested on: Macrophomina phaseolina; experiment: Antifungal activity against Rhizoctonia bataticola assessed as growth inhibition at 62.5 ug/ml by poisoned food technique; procedure, shortened: as §2
[15] = tested on: Macrophomina phaseolina; experiment: Antifungal activity against Rhizoctonia bataticola assessed as growth inhibition at 125 ug/ml by poisoned food technique; procedure, shortened: as §2
[16] = tested on: Macrophomina phaseolina; experiment: Antifungal activity against Rhizoctonia bataticola assessed as growth inhibition at 250 ug/ml by poisoned food technique; procedure, shortened: as §2
[17] = tested on: Rhizoctonia solani; experiment: Antifungal activity against Rhizoctonia solani assessed as growth inhibition by poisoned food technique; settings: read-out: ED50 (the source's name); procedure, shortened: as §1
[18] = tested on: Rhizoctonia solani; experiment: Antifungal activity against Rhizoctonia solani assessed as growth inhibition at 62.5 ug/ml by poisoned food technique; procedure, shortened: as §2
[19] = tested on: Rhizoctonia solani; experiment: Antifungal activity against Rhizoctonia solani assessed as growth inhibition at 125 ug/ml by poisoned food technique; procedure, shortened: as §2
[20] = tested on: Rhizoctonia solani; experiment: Antifungal activity against Rhizoctonia solani assessed as growth inhibition at 250 ug/ml by poisoned food technique; procedure, shortened: as §2
[21] = tested on: Athelia rolfsii; experiment: Antifungal activity against Athelia rolfsii assessed as growth inhibition by poisoned food technique; settings: Agroathelia rolfsii; read-out: ED50 (the source's name); procedure, shortened: as §1
[22] = tested on: Athelia rolfsii; experiment: Antifungal activity against Athelia rolfsii assessed as growth inhibition at 62.5 ug/ml by poisoned food technique; settings: Agroathelia rolfsii; procedure, shortened: as §2
[23] = tested on: Athelia rolfsii; experiment: Antifungal activity against Athelia rolfsii assessed as growth inhibition at 125 ug/ml by poisoned food technique; settings: Agroathelia rolfsii; procedure, shortened: as §2
[24] = tested on: Athelia rolfsii; experiment: Antifungal activity against Athelia rolfsii assessed as growth inhibition at 250 ug/ml by poisoned food technique; settings: Agroathelia rolfsii; procedure, shortened: as §2

| Structure (SMILES) | EC50 [1] [µg/mL] | inhibition at 62.5 µg/mL [2] [%] | inhibition at 125 µg/mL [3] [%] | inhibition at 250 µg/mL [4] [%] | EC50 [5] [µg/mL] | inhibition at 62.5 µg/mL [6] [%] | inhibition at 125 µg/mL [7] [%] | inhibition at 250 µg/mL [8] [%] | EC50 [9] [µg/mL] | inhibition at 62.5 µg/mL [10] [%] | inhibition at 125 µg/mL [11] [%] | inhibition at 250 µg/mL [12] [%] | EC50 [13] [µg/mL] | inhibition at 62.5 µg/mL [14] [%] | inhibition at 125 µg/mL [15] [%] | inhibition at 250 µg/mL [16] [%] | EC50 [17] [µg/mL] | inhibition at 62.5 µg/mL [18] [%] | inhibition at 125 µg/mL [19] [%] | inhibition at 250 µg/mL [20] [%] | also measured |
| --- | --- | --- | --- | --- | --- | --- | --- | --- | --- | --- | --- | --- | --- | --- | --- | --- | --- | --- | --- | --- | --- |
| CC(=O)C1=C(O)C=C2Oc3c(C)c(O)c(C(C)=O)c(O)c3C2(C)C1=O (racemic) [(+/-)-ISOUSNIC ACID] | 71 (≈ 206 µM) | 35.1 | 66.2 | 72.1 | 62.3 (≈ 181 µM) | 46.1 | 53.2 | 75.4 | 70.9 (≈ 206 µM) | 33.4 | 63.3 | 81 | 70.4 (≈ 204 µM) | 29.3 | 69.1 | 87.2 | 64.6 (≈ 188 µM) | 35.2 | 73.1 | 86.4 | EC50 [21]: 69.6 µg/mL (≈ 202 µM); inhibition at 62.5 µg/mL [22]: 32.8%; inhibition at 125 µg/mL [23]: 66.1%; inhibition at 250 µg/mL [24]: 84% |
| C=C1C(=O)OC(CCCCCCCCCCCCC)C1C(=O)O (racemic) [(+/-)-Protolichesterinic acid] | 16.1 (≈ 49.5 µM) | 78.3 | 90 | 100 | 57.1 (≈ 176 µM) | 44.3 | 72.3 | 80.3 | 55.7 (≈ 172 µM) | 44.3 | 78 | 90.3 | 77.6 (≈ 239 µM) | 28.3 | 50 | 89.3 | 23.1 (≈ 71.2 µM) | 67 | 77 | 83.3 | EC50 [21]: 61.4 µg/mL (≈ 189 µM); inhibition at 62.5 µg/mL [22]: 39.3%; inhibition at 125 µg/mL [23]: 72.2%; inhibition at 250 µg/mL [24]: 90% |
| COC(=O)c1c(C)cc(O)c(C)c1O [ATRARIC ACID] | 57 (≈ 290 µM) | 44 | 72.3 | 89.3 | 81.5 (≈ 415 µM) | 22.3 | 50 | 88.3 | 82.3 (≈ 420 µM) | 26.7 | 50 | 80.5 | 77.2 (≈ 394 µM) | 28.3 | 50.3 | 90.3 | 57.5 (≈ 293 µM) | 46 | 67 | 80.3 | EC50 [21]: 80.2 µg/mL (≈ 409 µM); inhibition at 62.5 µg/mL [22]: 33%; inhibition at 125 µg/mL [23]: 50%; inhibition at 250 µg/mL [24]: 74.3% |
| COc1cc(C)c(C(=O)O)c(O)c1C | 73.8 (≈ 376 µM) | 33 | 61.4 | 83.8 | 71.1 (≈ 362 µM) | 28.4 | 67.7 | 79.3 | 106 (≈ 541 µM) | 23.7 | 46.5 | 58 | 74.5 (≈ 380 µM) | 39.4 | 56.4 | 68 | 50.6 (≈ 258 µM) | 50 | 70.6 | 82 | EC50 [21]: 116 µg/mL (≈ 589 µM); inhibition at 62.5 µg/mL [22]: 28.4%; inhibition at 125 µg/mL [23]: 44.3%; inhibition at 250 µg/mL [24]: 53% |
| COc1cc(C)c2c(=O)c3c(O)cc(OC)cc3oc2c1 [LICHEXANTHONE] | 149 (≈ 520 µM) | 9.03 | 28.4 | 42 | 174 (≈ 608 µM) | 13 | 23.4 | 42.7 | 151 (≈ 528 µM) | 20.3 | 24.5 | 53.3 | 134 (≈ 467 µM) | 11.4 | 30.3 | 50 | 202 (≈ 707 µM) | 19.6 | 29.4 | 41 | EC50 [21]: 273 µg/mL (≈ 955 µM); inhibition at 62.5 µg/mL [22]: 16.7%; inhibition at 125 µg/mL [23]: 23.2%; inhibition at 250 µg/mL [24]: 37.3% |
